Experimental data from article PMC2736802 (Drug metabolism and disposition: the biological fate of …, 2008).
“Also recorded” adds a separate entry of the source. Like-named read-outs stand apart in the source and are kept apart here.

Columns and labels:
P450 3A4 [1] = type: biochemical, human; conditions: substrate testosterone; reconstituted system
P450 3A4 [2] = assay: Trapping of reactive intermediates formed by P450 3A4 with GSH; type: in vitro ADME, human; conditions: incubation with P450 3A4 in the presence of GSH and NADPH
In short: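 Reconstituted P450 3A4 (0.5 nmol, with reductase and lipid) was inactivated by the test compound plus NADPH in the presence of 10 mM GSH. Reactions were stopped with 10% trifluoroacetic acid (60 μl/ml sample). Separation used a C18 column in a 5% acetonitrile/0.1% acetic acid gradient. Detection was ESI MS: full scan m/z 150–1000 plus two dependent MS/MS scans at 35% collision energy, with fluorescence detection also used.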

P450 3A4 [3] = assay: Heme analysis of inactivated P450 3A4; type: biochemical, human; conditions: for % P450 Remaining by reduced-CO spectrum: 50 μM CPE or 12 μM TFCPE; for Residual Heme by HPLC: area under heme peak at 405 nm, control set to 100 %; for loss in heme: measured by HPLC, compared with the -NADPH control
In short: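 P450 3A4 was reconstituted and inactivated as in the activity assay (50 μM or 12 μM test compound, 20 min, ±NADPH). For reduced-CO spectra, 100 pmol went into 50 mM phosphate pH 7.4 with 40% glycerol and 0.6% Tergitol, was CO-bubbled and dithionite-reduced, and scanned at 400–500 nm. For heme, 100 pmol was run on C4 HPLC (30–90% acetonitrile, 0.1% TFA, 30 min) and the 405 nm peak area was set against control = 100%. Mean and S.D. of four experiments.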

P450 3A4 [4] = assay: LC-APCI-MS metabolite analysis with P450 3A4; type: in vitro ADME, human; conditions: incubation with P450 3A4 and NADPH
In short: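 P450 3A4 reconstituted with reductase and lipid, then incubated with the test compound and NADPH at 37°C for 60 min. Control and inactivated samples (900 pmol each) were extracted with ethyl acetate and dried under nitrogen. Analysis was by LC-APCI-MS with UV at 319 nm, full scans m/z 100–2000, and data-dependent MS/MS on the four most intense ions.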

P450 3A4 [5] = assay: Formation of 7-hydroxycoumarin by P450 3A4; type: in vitro ADME, human; conditions: 30 min reaction
In short: (§1)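 P450 3A4 or 3A5 (expressed in E. coli, purified) was reconstituted with test compound. Reactions were started with 1 mM NADPH, run 30 min and stopped with 15% trichloroacetic acid. 7-Hydroxycoumarin was measured by C18 HPLC (isocratic 30% methanol, 0.2% acetic acid) with fluorescence detection (ex 350/em 453 nm). Quantified from peak areas against a 7-hydroxycoumarin standard curve.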

P450 3A5 [6] = target: T1, P450 3A5 (Homo sapiens, UniProt P20815); assay: Formation of 7-hydroxycoumarin by P450 3A5; type: in vitro ADME; conditions: 30 min reaction
T1 sequence (P20815 whole entry): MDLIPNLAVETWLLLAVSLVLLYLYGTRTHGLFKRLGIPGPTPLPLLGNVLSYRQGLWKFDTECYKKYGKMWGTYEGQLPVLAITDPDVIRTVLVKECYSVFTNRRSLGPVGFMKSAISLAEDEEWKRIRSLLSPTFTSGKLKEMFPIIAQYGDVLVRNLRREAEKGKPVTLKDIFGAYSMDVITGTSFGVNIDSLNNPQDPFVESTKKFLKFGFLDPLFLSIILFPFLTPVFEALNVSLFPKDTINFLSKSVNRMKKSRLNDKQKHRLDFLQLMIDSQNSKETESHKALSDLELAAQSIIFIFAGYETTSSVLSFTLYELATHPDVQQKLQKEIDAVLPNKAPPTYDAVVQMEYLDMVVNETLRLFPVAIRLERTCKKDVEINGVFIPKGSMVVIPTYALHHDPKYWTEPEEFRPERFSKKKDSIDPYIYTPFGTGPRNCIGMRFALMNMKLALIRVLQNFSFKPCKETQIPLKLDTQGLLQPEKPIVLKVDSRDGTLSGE
In short: as §1

P450 3A4 [7] = type: biochemical, human; conditions: for % Activity Remaining: 50 μM CPE or 12 μM TFCPE; for loss in O-debenzylation activity: after a 20-min incubation compared with 0 min
In short: (§2)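 Purified P450 was reconstituted with reductase and held 20 min at room temperature, then diluted in 50 mM Hepes pH 7.5 with 2 mM GSH and 250 units catalase. Test compound was added (25–500 μM or 5–100 μM, in acetonitrile), then NADPH. Timed 9 pmol aliquots went into 50 μM BFC/1 mM NADPH in 200 mM phosphate pH 7.4 for 15 min at 37 °C. Fluorescence read at ex 409/em 530 nm; KI, kinact and t1/2 from double-reciprocal plots.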

human liver microsomes = assay: Inactivation of human liver microsomes; type: biochemical; conditions: BFC assay; data not shown
[8] = system: dextromethorphan induced micrsomes; assay: Inactivation of dextromethorphan induced microsomes; type: biochemical; conditions: data not shown
In short: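 Human liver microsomes and dextromethorphan-induced microsomes (0.3 nmol) were incubated with test compound in the presence of catalase and GSH. Reactions were started with NADPH and sampled at 0, 5 and 12 min. Residual activity was measured by the BFC O-debenzylation fluorescence assay.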

P450 3A5 [9] = target: T1, P450 3A5; type: biochemical; conditions: in the presence of NADPH
In short: as §2

P450 3A5 [10] = target: T1, P450 3A5; assay: LC-APCI-MS metabolite analysis with P450 3A5; type: in vitro ADME; conditions: incubation with P450 3A5
In short: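 Reconstituted P450 3A5 was incubated with test compound and NADPH. Samples (900 pmol) were extracted with ethyl acetate, dried and taken up in 50% acetonitrile. Separation used C18 reverse phase with a water/acetonitrile gradient in 0.1% acetic acid, monitored by UV at 319 nm. Detection was positive-mode APCI on a linear ion trap, with full scans at m/z 100–2000 and data-dependent MS/MS.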

[11] = substrate BFC, reconstituted system

Compound	Kinact (maximal rate of inactivation) (P450 3A4 [1])	formation of glutathione adducts (P450 3A4 [2])	% P450 Remaining by reduced-CO spectrum (P450 3A4 [3]; 0 min, +NADPH)	% P450 Remaining by reduced-CO spectrum (P450 3A4 [3]; 0 min, -NADPH)	% P450 Remaining by reduced-CO spectrum (P450 3A4 [3]; 20 min, +NADPH)	% P450 Remaining by reduced-CO spectrum (P450 3A4 [3]; 20 min, -NADPH)	Residual Heme by HPLC (P450 3A4 [3]; +NADPH)	Residual Heme by HPLC (P450 3A4 [3]; -NADPH)	loss in heme (P450 3A4 [3])	metabolite peak by LC-APCI-MS/UV 319 nm (P450 3A4 [4])	Formation of 7-OH coumarin (P450 3A4 [5])	Formation of 7-OH coumarin (P450 3A5 [6])	% Activity Remaining (P450 3A4 [7]; 0 min, +NADPH)	% Activity Remaining (P450 3A4 [7]; 0 min, -NADPH)	% Activity Remaining (P450 3A4 [7]; 20 min, +NADPH)	% Activity Remaining (P450 3A4 [7]; 20 min, -NADPH)	loss in O-debenzylation activity (P450 3A4 [7])	Kinact (maximal rate of inactivation) (P450 3A4 [7]; [11])	inactivation of human liver microsomes (human liver microsomes)	inactivation of dextromethorphan induced microsomes [8]	further results
C#CCOc1ccc2ccc(=O)oc2c1 [CPE, 7-coumarin propargyl ether]	0.014 min⁻¹	formation of CPE- and TFCPE-glutathione adducts	69 ± 5%	69 ± 7%	67 ± 4%	67 ± 2%	70 ± 11%	100 ± 9%	approximately 30%	No similar peak or any other metabolite peak was observed	48.1 ± 5 pmol/pmol P450/min	85.5 ± 7 pmol/pmol P450/min	85 ± 4%	86 ± 5%	50 ± 9%	79 ± 3%	~35%	0.05 min⁻¹	did not show inactivation; also recorded: neither CPE nor TFCPE led to any inactivation	did not show inactivation	inactivation of the BFC O-debenzylation activity of P450 3A5 (P450 3A5 [9]): no inactivation; also recorded: neither CPE nor TFCPE showed any effect; also recorded: do not affect the activity
C#CCOc1ccc2c(C(F)(F)F)cc(=O)oc2c1 [TFCPE, 7-(4-trifluoromethyl)coumarin propargyl ether]	0.04 min⁻¹	formation of CPE- and TFCPE-glutathione adducts	75 ± 6%	75 ± 4%	43 ± 4%	62 ± 2%	61 ± 2%	100 ± 4%	40%	single metabolite peak eluting at 20.34 min	97.2 ± 1 pmol/pmol P450/min	78.8 ± 11 pmol/pmol P450/min	82 ± 5%	88 ± 3%	25 ± 3%	79 ± 7%	approximately 55%	0.04 min⁻¹	did not show inactivation; also recorded: neither CPE nor TFCPE led to any inactivation	did not show inactivation	t1/2 (P450 3A4 [1]): 17 min; t1/2 (P450 3A4 [7]; [11]): 16.5 min; loss in activity (P450 3A4 [7]; with the -NADPH +TFCPE control): approximately 55%; metabolite by LC-APCI-MS (P450 3A5 [10]): did not result in any metabolite; inactivation of the BFC O-debenzylation activity of P450 3A5 (P450 3A5 [9]): no inactivation; also recorded: neither CPE nor TFCPE showed any effect; also recorded: do not affect the activity
